HCT116 PTEN-null: suppresses growth of cells with PTEN deletion; HCT116 PTEN-null viability, CellTiter-Glo, 60 h; hits give low values; viability, % at 10 µM; 140,000 compounds, 1.2% hits; AID 827;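 active means viability at or below a set limit, 4 SD under the median of all tested compounds, cut at about 3.7% in these data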;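 further: PTEN knockout HCT116 line with beta catenin targeted HCT116 as companion control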
Dynein cargo inh: blocks dynein driven cargo transport along microtubules; 3617.4 mouse cells, GR-EGFP nuclear translocation imaging; test concentration mostly 20 µM; stimulated with dexamethasone, 1 µM; hits give low values; z-score, hits read low; 220,000 compounds, 0.47% hits; AID 1381;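 active means plate z-score of nuclear minus cytoplasmic receptor signal below a set negative limit, without overly bright fluorescence or cell loss, cut at about -3.5 in these data, passing the limit was not always enough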;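 further: z-score of nuclear minus cytoplasmic ring GR-EGFP intensity difference per well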
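Also added – dexamethasone, 1.0 µM final · Buffer or medium – tet-free, stripped-serum medium · Schedule – induction 48 h, compound 1 h, agonist 30 min · Detection – formaldehyde fixation, Hoechst nuclear stain, 10x automated fluorescence imaging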
HCT116 bCat-KO: beta-catenin-lacking colon tumor cell growth suppression. viability, % at 10 µM. HCT116 beta-catenin knockout viability, CellTiter-Glo, 60 h; hits give low values. 140,000 compounds, 1.5% hits. AID 818;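 active means viability at or under a set limit, the compound median less 4 SD, cut at about 6% in these data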;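 further: 0% = Hyamine 1622 control at 20 µM and 100% = untreated cell control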
Autophagy HCS: alters autophagy in cells | MEF GFP-LC3 puncta imaging; test concentration mostly 10 µM | calls only at 10 µM (by protocol) | 190,000 compounds, 0.98% hits | AID 463193;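 active means percentage of spot-positive cells more than 3 SD above its plate mean, without a fluorescence outlier flag or 80% toxicity; inconclusive means no clear call, values can overlap the other calls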;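 further: spot-positive cell cutoff set from DMSO-treated cells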
sdo1 growth: sdo1-depleted yeast growth rescue | S. cerevisiae sdo1-depleted JHY4D growth rescue, OD600 30 h; hits give high values; pdr5 snq2 efflux-pump mutant strain | z-score at 10 µM | 140,000 compounds, 0.21% hits | AID 817;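 active means z-score above 3 at both the 24 hr and the 30 hr optical density reads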;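 further: z-score against mean and SD of all compound wells on the same plate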
An asterisk follows results filed as active; i = inactive; u = inconclusive; x = not tested or not shown; + = active, no number. A selection: hits, their analogues and other compounds. The true share with any hit is near 2.2%.

SMILES	HCT116 PTEN-null	Dynein cargo inh	HCT116 bCat-KO	Autophagy HCS	sdo1 growth
COc1ccc(CCNC(=O)c2c(N)no[n+]2[O-])cc1OC	x	-0.49	x	i	x
CCOc1ccccc1N1CCN(Cc2cccc(OC)c2O)CC1	81	-0.92	74	i	0.93
CC1=C(C#N)C(=O)NC(=O)/C1=C/c1ccc(-c2ccc(S(N)(=O)=O)cc2)o1	x	3	x	i	x
O=C(CNc1cccc2ccccc12)N/N=C/C(Br)=C/c1ccccc1	1.2*	-0.24	2.7*	i	-0.51
O=c1c(Br)c(Br)cnn1-c1ccccc1	x	-5.8*	x	i	x
COc1cc(OC)cc(OCC(O)Cn2ccnc2)c1 (centres undefined)	93	-0.13	100	i	1.4
O=C(Cn1c(=O)oc2cc(S(=O)(=O)N3CCCCC3)ccc21)N1CCc2ccccc21	19	-0.87	47	+	-1.2
Cc1ccc(-c2nnc3c(C(F)(F)F)nc4ccccc4n23)cc1	8	0.25	4.7*	i	0.18
COc1ccccc1N1CCN(Cc2cc(Br)c(O)c3ncccc23)CC1	2.1*	0.38	2.2*	i	0.18
CCOC(=O)CCC(NC(=O)CCCCCCCC(=O)NC(CCC(=O)OCC)C(=O)OCC)C(=O)OCC (centres undefined)	95	0.67	90	i	0.7
CCOc1ccc2nc(Nc3nc(CSc4nnnn4-c4ccccc4)cc(=O)[nH]3)nc(C)c2c1	63	-0.28	70	i	0.21
S=C(Nc1ccccn1)c1ccccn1	1.8*	-0.41	1.9*	i	-0.14
Cc1cc(C(=O)COC(=O)c2ccc(Br)o2)c(C)n1C	x	-0.56	x	i	x
O=C(Nc1ccccc1)OC1CCCCc2cccnc21 (centres undefined)	x	-0.36	x	x	x
CNC1=C(N(C(C)=O)c2ccc(Br)cc2)C(=O)c2ccccc2C1=O	1.4*	0.21	1.3*	i	-0.92
CCN(CC)c1ccc2cc(-c3nnc(-c4ccccc4)o3)c(=O)oc2c1	15	-4.5*	22	u	-0.93
CC(C)CNC(=O)CC(c1ccccc1)c1ccccc1	x	-0.67	x	i	x
COc1ccc(NC(=O)/C=C/c2cc(Br)ccc2OC)cc1	70	0.55	72	i	-0.76
Cc1cccc(OCC(O)Cn2c(=N)n(CCN3CCCCC3)c3ccccc32)c1 (centres undefined)	1.5*	-0.71	1.9*	+	0.25
COc1ccc(-c2cc(C(F)(F)F)n3nc(C(=O)NCc4ccco4)cc3n2)cc1	90	-0.91	101	+	-0.18
Cc1oc2c(c1C(=O)c1ccc(Cl)cc1)C(=O)C(=O)c1ccccc1-2	0.9*	-1.9	0.9*	i	-2.7
CCCCOC(=O)Cn1c2ccc(OC)cc2c2nc3ccccc3nc21	3.1*	-0.13	4.8*	+	-0.58
COc1ccc(OC)c(C2=NOC(C(=O)Nc3cc(C)nn3-c3ccccc3)C2)c1 (centres undefined)	90	1.9	88	i	-0.26
O=C(Nc1ccc(Cl)cc1)c1cccs1	88	0.39	82	i	-0.13
Nc1nnc(SCc2cn3cc(Cl)ccc3n2)s1	x	-1	x	i	x
SMILES	HCT116 PTEN-null	Dynein cargo inh	HCT116 bCat-KO	Autophagy HCS	sdo1 growth
COC(=O)c1ccccc1NC(=O)Cn1c(-c2nonc2N)nc2ccccc21	18	0.18	16	+	-0.21
CCCOc1ccc(Cc2nc(N)nc(N)n2)cc1	82	-0.63	63	i	1.9
Cc1cc(N/N=C/c2ccc(F)cc2)nc(-n2nc(C)cc2C)n1	x	1.3	x	x	x
CC(C)CN1C(=S)SC(C)(C)C1n1oc(=O)n(-c2ccccc2)c1=O (centres undefined)	53	1.9	47	i	0.36
O=C(Nc1ccccc1)Nc1cc(OCC(F)(F)F)cc(OCC(F)(F)F)c1	1.9*	0.31	2.2*	i	-1.4
CCCNC(=O)Cn1c(-c2ccc(F)cc2)cc(C(=O)OCC)c1C	x	3	x	+	x
CC(C)C(=O)NC(NC(=O)C(C)C)c1ccc([N+](=O)[O-])cc1	95	-0.35	96	i	1.6
O=C(COC(=O)C1(c2ccc(Cl)cc2)CCCC1)NC1CCS(=O)(=O)C1 (centres undefined)	74	0.32	77	i	-0.03
Cc1ccc(S(=O)(=O)CCc2nnc(NC(=O)COc3cccc(C)c3)s2)cc1	85	-0.15	89	i	0.73
CCN1CCN(CCNC(=O)c2ccc3c(c2)N(Cc2ccc(F)cc2)C(=O)/C(=C/c2ccccc2)S3)CC1	x	-4.7	x	i	x
COc1ccccc1NS(=O)(=O)c1cc(NC(=O)Nc2cccc(C)c2)ccc1N1CCCCC1	57	-0.47	68	i	-0.55
O=C(Nc1ccc(N2CCN(C(=O)c3ccccc3)CC2)cc1)c1cc2ccccc2o1	17	i	5.6*	i	-1.7
COc1ccc2nc(/C=N/NC(=O)[C@@H]3CCCN3C(=O)OC(C)(C)C)ccc2c1	x	-0.31	x	x	x
O=C(Nc1ccc([N+](=O)[O-])cc1)Nc1nc(-c2ccc(Cl)s2)cs1	1.2*	0.38	1.5*	i	-0.44
COc1ccc(NC(=O)CCCn2c(=O)c3sccc3n(Cc3ccccc3)c2=O)cc1	0.8*	-0.062	11	i	-1.9
COc1ccc(C2NCCc3c2[nH]c2ccccc32)cc1COc1ccc(F)cc1 (centres undefined)	0.9*	0.93	1.2*	i	-1.6
CC(C)CCOc1ccc(-c2c(=O)n(OCc3ccc([N+](=O)[O-])cc3)c3ccccc3[n+]2[O-])cc1	6	-0.37	18	i	-1.2
COc1cc(/C=C/C(=O)c2ccc(NS(=O)(=O)c3ccc(C)cc3)cc2)ccc1OC(F)F	2.9*	-1.2	4.8*	i	-0.16
CN(c1cccc(NC(=O)CN(c2ccc(C34CC5CC(CC(C5)C3)C4)cc2)S(C)(=O)=O)c1)S(C)(=O)=O	2.0*	0.64	1.9*	i	-0.11
COc1cccc([C@@H]2Oc3ccc(OC)cc3C(=O)[C@H]2O)c1	9	-0.5	5.3*	i	-0.23
CCOc1ccc(Cn2c3ccc(OC)cc3c3nc4ccccc4nc32)cc1	6	-0.84	14	+	0.78
Clc1ccc(-n2nnnc2Sc2ncnc3sccc23)cc1	x	-0.92	x	+	x
Cc1nc2nc(-c3ccccc3)cn2nc1C	73	-0.64	64	i	-0.93
COc1ccccc1-n1c(=O)oc2ccc(Cl)cc2c1=O	1.9*	1.1	1.2*	i	-1.9
CC(=O)Nc1ccc(/C=N/Nc2nc3ccccc3[nH]2)cc1	36	-0.23	16	i	1.1
